Legend:
[1] = plasma; ref 43-47 (Reference column, one per TKI); cited from earlier work
[2] = target: T1, ENT1 (Homo sapiens, UniProt Q99808); test: Inhibition of ENT1-mediated [3H]-uridine uptake in HAP1 ENT2-KO cells; assay type: cell-based; conditions: 10 µM TKI; for % inhibition of ENT1 activity (mean ± SD): HAP1-ENT2 KO cells, [3H]-uridine uptake 5 min at 37 °C; for ENT1 inhibitor class / Effect on ENT1 activity (in words): HAP1 ENT2-KO cells
T1 sequence (Q99808 1-456): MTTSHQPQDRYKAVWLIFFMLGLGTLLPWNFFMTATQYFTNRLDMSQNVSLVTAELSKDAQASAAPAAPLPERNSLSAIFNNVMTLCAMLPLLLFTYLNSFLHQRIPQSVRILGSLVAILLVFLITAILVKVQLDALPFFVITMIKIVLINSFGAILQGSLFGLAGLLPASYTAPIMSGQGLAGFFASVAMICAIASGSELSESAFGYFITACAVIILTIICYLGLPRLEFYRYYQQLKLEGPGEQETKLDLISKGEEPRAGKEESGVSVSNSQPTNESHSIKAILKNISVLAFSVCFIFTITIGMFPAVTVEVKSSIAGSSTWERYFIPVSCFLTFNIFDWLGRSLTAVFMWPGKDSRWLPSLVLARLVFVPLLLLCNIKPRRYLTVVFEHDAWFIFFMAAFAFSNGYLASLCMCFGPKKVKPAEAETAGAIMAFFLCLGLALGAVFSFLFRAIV

[3] = target: T1, ENT1; test: Prediction of in vivo ENT1 inhibition; conditions: predicted if Imax,u/IC50 ≥ 0.1
Outline: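 Unbound peak plasma level (Imax,u) was obtained from literature Cmax and unbound fraction and divided by in vitro ENT1 IC50. Inhibition was predicted when the ratio was ≥ 0.1, following FDA drug-interaction guidance.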

[4] = Maximum plasma concentration of TKIs; assay type: in vivo; conditions: from Cmax and fu
[5] = test system: ENT1/ENT2; test: Lorlatinib accumulation assay in HAP1 wild-type, ENT1-KO and ENT2-KO cells; assay type: cell-based, human; conditions: 10 µM lorlatinib, ENT1-KO, ENT2-KO cells
Outline: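 HAP1 wild-type, ENT1-KO and ENT2-KO cells were grown in Iscove's modified Dulbecco's medium with 10% fetal calf serum and penicillin/streptomycin. Cells were exposed to 10 µM test compound for 5 min at 37 °C, without or with 0.1 µM (ENT1) or 100 µM (ENT1/ENT2) NBMPR. They were then washed twice in ice-cold PBS and lysed in distilled water. Lysates underwent acetonitrile extraction, and compound was quantified by LC–MS/MS (C18 column, ESI+).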

[6] = target: T2, ENT2 (Homo sapiens, UniProt Q14542); test: Prediction of in vivo ENT2 inhibition; conditions: Imax,u/IC50 greater than 0.1
T2 sequence (Q14542 1-456): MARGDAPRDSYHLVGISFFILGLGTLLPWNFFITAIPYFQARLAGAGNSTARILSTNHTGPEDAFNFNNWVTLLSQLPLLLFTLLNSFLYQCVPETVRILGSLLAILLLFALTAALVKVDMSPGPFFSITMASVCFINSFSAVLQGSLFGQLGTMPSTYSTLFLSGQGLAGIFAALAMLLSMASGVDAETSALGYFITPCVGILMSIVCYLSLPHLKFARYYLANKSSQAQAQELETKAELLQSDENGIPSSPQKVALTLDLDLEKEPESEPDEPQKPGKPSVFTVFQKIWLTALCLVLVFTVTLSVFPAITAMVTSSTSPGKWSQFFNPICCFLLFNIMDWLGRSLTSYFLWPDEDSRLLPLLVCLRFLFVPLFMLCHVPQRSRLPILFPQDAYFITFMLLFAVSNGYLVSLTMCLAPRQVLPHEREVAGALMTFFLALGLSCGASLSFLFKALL
Outline: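 Imax,u from literature Cmax and unbound fraction was divided by ENT2 IC50, using the FDA guidance threshold of 0.1. […] Uptake was counted by scintillation, normalised to protein, and fitted to a four-parameter logistic curve; three independent assays.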

| Structure (SMILES) | % inhibition of ENT1 activity (mean ± SD) [2] | ENT1 inhibitor class [2] | also measured |
| --- | --- | --- | --- |
| COc1cc2nccc(Oc3ccc(NC(=O)NC4CC4)c(Cl)c3)c2cc1C(N)=O [Lenvatinib, lenvatinib] | 63.1 ± 5.9 % | potent (inhibit ENT1 by more than 60%) | fu (unbound fraction) [1]: 0.016; Predicted in vivo inhibition [3]: No |
| COC(=O)c1ccc2c(c1)NC(=O)/C2=C(\Nc1ccc(N(C)C(=O)CN2CCN(C)CC2)cc1)c1ccccc1 [Nintedanib, nintedanib] | 46.9 ± 9.6 % |  |  |
| C[C@@H](Oc1cc(-c2cnn(C3CCNCC3)c2)cnc1N)c1c(Cl)ccc(F)c1Cl [Crizotinib, crizotinib] | 34.7 ± 2.7 % | weak (decreased ENT1 activity by less than 35% and can thus be considered as weak ENT1 inhibitors) | Effect on ENT1 activity (in words) [2]: only modestly decrease ENT1 activity |
| CC#CC(=O)N1CCC[C@H]1c1nc(-c2ccc(C(=O)Nc3ccccn3)cc2)c2c(N)nccn12 [Acalabrutinib, acalabrutinib] | 42.6 ± 10.4 % | moderate (inhibit ENT1 activity by more than 35% but less than 60%) |  |
| N#CCC1(n2cc(-c3ncnc4[nH]ccc34)cn2)CN(C2CCN(C(=O)c3ccnc(C(F)(F)F)c3F)CC2)C1 [Itacitinib, itacitinib] | 21.9 ± 13.3 % | weak (decreased ENT1 activity by less than 35% and can thus be considered as weak ENT1 inhibitors) |  |
| C[C@H]1Oc2cc(cnc2N)-c2c(nn(C)c2C#N)CN(C)C(=O)c2ccc(F)cc21 [Lorlatinib, (10R)-7-amino-12-fluoro-2,10,16-trimethyl-15-oxo-10,15,16,17-tetrahydro-2H-8,4-(metheno)pyrazolo[4,3-h][2,5,11]-benzoxadiazacyclotetradecine-3-carbonitrile] | 86.6 ± 6.4 % | potent (inhibit ENT1 by more than 60%) | Imax,u (maximum unbound plasma concentration) [4]: 485 nM; Predicted in vivo inhibition [3]: Yes; Cellular accumulation of lorlatinib ([5]; 5 min at 37 °C, without or with 0.1 or 100 µM NBMPR): similarly accumulate in HAP1 wild-type, ENT1-KO, and ENT2-KO cells; Substrate for ENT1/ENT2 ([5]; ± NBMPR): not a substrate for either ENT1 or ENT2; Predicted in vivo inhibition (in words) [6]: should also be clinically relevant |
| C[C@@H]1CCN(C(=O)CC#N)C[C@@H]1N(C)c1ncnc2[nH]ccc12 [Tofacitinib, tofacitinib] | 4.8 ± 8.3% |  | Effect on ENT1 activity (in words) [2]: failed to significantly alter ENT1 activity |
| CN(C)C/C=C/C(=O)Nc1cc2c(Nc3ccc(F)c(Cl)c3)ncnc2cc1O[C@H]1CCOC1 [Afatinib, afatinib] | 54.5 ± 2.4 % | moderate (inhibit ENT1 activity by more than 35% but less than 60%) |  |
| COc1cc2nccc(Oc3ccc(NC(=O)C4(C(=O)Nc5ccc(F)cc5)CC4)cc3)c2cc1OC [Cabozantinib, cabozantinib] | 48.8 ± 2.5 % | moderate (inhibit ENT1 activity by more than 35% but less than 60%) |  |
| COc1cc2ncnc(Nc3ccc(F)c(Cl)c3)c2cc1NC(=O)/C=C/CN1CCCCC1 [Dacomitinib, dacomitinib] | 43.9 ± 2.3 % | moderate (inhibit ENT1 activity by more than 35% but less than 60%) |  |
| CCc1cc2c(cc1N1CCC(N3CCOCC3)CC1)C(C)(C)c1[nH]c3cc(C#N)ccc3c1C2=O [Alectinib, alectinib] | 54.0 ± 4.9 % | moderate (inhibit ENT1 activity by more than 35% but less than 60%) |  |
| CCOc1cc2ncc(C#N)c(Nc3ccc(OCc4ccccn4)c(Cl)c3)c2cc1NC(=O)/C=C/CN(C)C [Neratinib, neratinib] | 61.0 ± 8.5 % | potent (inhibit ENT1 by more than 60%) | fu (unbound fraction) [1]: 0.01; Imax,u (maximum unbound plasma concentration) [4]: 1.46 nM; Predicted in vivo inhibition [3]: No |
| CCN1CCN(Cc2ccc(Nc3ncc(F)c(-c4cc(F)c5nc(C)n(C(C)C)c5c4)n3)nc2)CC1 [Abemaciclib, abemaciclib] | 25.0 ± 7.9 % | weak (decreased ENT1 activity by less than 35% and can thus be considered as weak ENT1 inhibitors) |  |
| CNC(=O)c1cc(Oc2ccc(NC(=O)Nc3ccc(Cl)c(C(F)(F)F)c3)c(F)c2)ccn1 [Regorafenib, regorafenib] | 21.4 ± 2.7 % |  |  |
| COc1cc(N2CCC(N3CCN(C)CC3)CC2)ccc1Nc1ncc(Cl)c(Nc2ccccc2P(C)(C)=O)n1 [Brigatinib, brigatinib] | 52.5 ± 11.1 % | moderate (inhibit ENT1 activity by more than 35% but less than 60%) |  |
| C1=C/COCc2cc(ccc2OCCN2CCCC2)Nc2nccc(n2)-c2cccc(c2)COC/1 [Pacritinib, 11-(2-pyrrolidin-1-yl-ethoxy)-14,19-dioxa-5,7,26-triaza-tetracyclo[19.3.1.1(2,6).1(8,12)]heptacosa-1(25),2(26),3,5,8,10,12(27),16,21,23-decaene] | 61.6 ± 8.1 % | potent (inhibit ENT1 by more than 60%) | fu (unbound fraction) [1]: 0.011; Imax,u (maximum unbound plasma concentration) [4]: 247.5 nM; Predicted in vivo inhibition [3]: No |
| CN(C)C(=O)c1cc2cnc(Nc3ccc(N4CCNCC4)cn3)nc2n1C1CCCC1 [Ribociclib, ribociclib] | 17.8 ± 10.2% |  | Effect on ENT1 activity (in words) [2]: failed to significantly alter ENT1 activity |
| C=CC(=O)Nc1cc(Nc2nccc(-c3cn(C)c4ccccc34)n2)c(OC)cc1N(C)CCN(C)C [Osimertinib, osimertinib] | 32.3 ± 11.3 % | weak (decreased ENT1 activity by less than 35% and can thus be considered as weak ENT1 inhibitors) |  |
| CN1CCN(c2ccc(C(=O)Nc3n[nH]c4ccc(Cc5cc(F)cc(F)c5)cc34)c(NC3CCOCC3)c2)CC1 [Entrectinib, entrectinib] | 22.9 ± 5.2 % |  |  |
| CCCS(=O)(=O)Nc1ccc(F)c(C(=O)c2c[nH]c3ncc(-c4ccc(Cl)cc4)cc23)c1F [Vemurafenib, vemurafenib] | 27.3 ± 10.9 % | weak (decreased ENT1 activity by less than 35% and can thus be considered as weak ENT1 inhibitors) |  |
| Cc1cc(Nc2ncc(Cl)c(Nc3ccccc3S(=O)(=O)C(C)C)n2)c(OC(C)C)cc1C1CCNCC1 [Ceritinib, ceritinib] | 26.3 ± 1.7 % | weak (decreased ENT1 activity by less than 35% and can thus be considered as weak ENT1 inhibitors) | Effect on ENT1 activity (in words) [2]: only modestly decrease ENT1 activity |
| C=CC(=O)N1CCC[C@@H](n2nc(-c3ccc(Oc4ccccc4)cc3)c3c(N)ncnc32)C1 [Ibrutinib, ibrutinib] | 72.7 ± 1.1 % | potent (inhibit ENT1 by more than 60%) | Imax,u (maximum unbound plasma concentration) [4]: 9.56 nM; Predicted in vivo inhibition [3]: No |

From publication PMC8286641 (European Journal of Drug Metabolism and Pharmacokinetics, 2021)
